Results on six molecules are retold here after ChEMBL document CHEMBL1138405, “Limonoid orthoacetates and antiprotozoal compounds from the roots of Pseudocedrela kotschyi” (J Nat Prod, 2007).

≈ marks a conversion by molar mass, not a printed value. Where only a bound is given, the exact number is not on record here.

One test relates to Plasmodium falciparum. As to the kind of experiment: Antiplasmodial activity against Plasmodium falciparum K1. Type of test: functional, organism-based. In outline:
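P. falciparum K1 is a strain resistant to chloroquine and pyrimethamine.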

The test system of the next test is Leishmania donovani. In words: Antiprotozoal activity against Leishmania donovani MHOM/ET/67/L82 amastigotes. Type of test: functional, organism-based. The procedure, abridged: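 L. donovani tested as axenic amastigotes.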
In test [1] the test system is Trypanosoma brucei rhodesiense. As to the kind of experiment: Antiprotozoal activity against Trypanosoma brucei rhodesiense STIB900. Type of test: functional, organism-based.
The test system of another test is Trypanosoma cruzi. As to the kind of experiment: Antiprotozoal activity against Trypanosoma cruzi Tulahuen C2C4 trypomastigotes in L6 cells. Type of test: functional, organism-based.
In a further test the test system is L6. In words: Cytotoxicity against rat L6 cells. Type of test: cell-based.

As a reminder, the IC50 is the concentration at which inhibition is half-maximal. For `CC1(C)C(=O)C=C[C@]2(C)[C@H]3CC[C@@]4(C)[C@H](c5ccoc5)OC(=O)[C@H]5O[C@]54[C@]3(C)C(=O)C[C@@H]12` [DEACETOXY-7-OXOGEDUNIN], the IC50 with Plasmodium falciparum was 1.77 µg/mL (≈ 4.05 µM); in the test on Leishmania donovani, 0.994 µg/mL (≈ 2.27 µM); in test [1], 3.4 µg/mL (≈ 7.75 µM); in the test on Trypanosoma cruzi, over 30 µg/mL; with L6, over 90 µg/mL.

Turning to `COc1cc([C@@H]2c3cc4c(cc3[C@H](O)[C@H]3COC(=O)[C@H]23)OCO4)cc(OC)c1OC` [PODOFILOX], in the test with L6, the IC50 is 0.005 µg/mL (≈ 0.0121 µM).

Regarding `COC(=O)C[C@@H]1[C@](C)([C@@H](OC(C)=O)c2ccoc2)CC[C@@]23OC4(C)O[C@@]12[C@H](OC(=O)C(C)C)[C@@]1(OC(C)=O)[C@@H](OC(C)=O)[C@@]2(C)C[C@@]1(O4)[C@]31COC(=O)C[C@@H]21` [KOTSCHYIN A], the IC50 was over 5 µg/mL with Plasmodium falciparum; over 30 µg/mL in the test with Leishmania donovani; 11.6 µg/mL (≈ 15 µM) in test [1]; over 30 µg/mL with Trypanosoma cruzi; over 90 µg/mL in the test with L6.

Molecule `CCCCCCCCCCCCCCCCOP(=O)([O-])OCC[N+](C)(C)C` [MILTEFOSINE] registered an IC50 with Leishmania donovani of 0.12 µg/mL (≈ 0.294 µM).

For `CC1(C)C(=O)C=C[C@]2(C)[C@H]3CC[C@@]4(C)[C@H](c5ccoc5)OC(=O)[C@H]5O[C@]54[C@]3(C)[C@H](O)C[C@@H]12` [DEACETYLGEDUNIN], the IC50 was 1.36 µg/mL (≈ 3.09 µM) in the test with Plasmodium falciparum; 1.4 µg/mL (≈ 3.18 µM) in the test on Leishmania donovani; 3.45 µg/mL (≈ 7.83 µM) in test [1]; 5.2 µg/mL (≈ 11.8 µM) with Trypanosoma cruzi; 13.3 µg/mL (≈ 30.2 µM) in the test on L6.

The molecule `O=C(Cn1ccnc1[N+](=O)[O-])NCc1ccccc1` [BENZNIDAZOLE] returned an IC50 in the test on Trypanosoma cruzi of 0.74 µg/mL (≈ 2.84 µM).
